# Assay outcomes as filed in PubChem.
# PGC1a acetyl up: compounds raising PGC1a acetylation signal, primary screen, PGC1a modulator project, cell-based, U2OS, AlphaScreen, signal-increasing mode; activation, % at 15.6 µM; overnight; 350,000 compounds, 0.21% hits;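 active means every replicate reaching activation of at least 50%, whatever the mean replicate activation; inconclusive means replicates that disagree or another doubt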;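 further: hits raise the AlphaScreen acetylation signal above neutral controls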
#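 System: Flag-PGC1a/GCN5 U2OS cells | Quantity: 7000 cells/well | Times: Overnight compound treatment, 37 °C | Measured by: AlphaScreen proximity luminescence, anti-acetyl-lysine antibody | Dosing: One concentration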
# Hep G6PC suppr: suppressors of forskolin-stimulated G6PC mRNA, dose response, PGC-1a acetylation activator project, cell-based, hepatocytes, RT-qPCR, cherry-picked samples; AID 743463, 2014; 240 tested, under 10 active; G6PC suppression (normalized activity, % of positive control; higher = more suppression), % at 26 µM; primary mouse hepatocytes; shares compounds with PGC1a acetyl up;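 active means dose curves showing G6PC suppression whose half-maximal dose is at most twice the top valid dose; inconclusive means flat curves with moderate negative activity, or unreliable fits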;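 further: G6PC expression relative to GAPDH housekeeping gene as delta delta Ct; 0% = median of neutral control wells and 100% = median of positive control wells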
# PCK1 hep suppr: suppression of PCK1 mRNA in primary hepatocytes, dose response, PGC-1a acetylation activator project, cell-based, primary mouse hepatocytes, RT-qPCR, cherry-pick; forskolin-stimulated; AID 743465, 2014; 230 tested, under 10 active; shares compounds with PGC1a acetyl up; PCK1 expression decrease, unspecified at 26 µM;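 active means compounds lowering PCK1 expression whose fitted half-maximal concentration is at most twice the top tested dose; inconclusive means flat fit with moderate opposite-direction effect, or poor fit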;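 further: values are delta delta Ct of PCK1 relative to GAPDH; higher delta delta Ct means lower PCK1 expression so positive values indicate hits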
# Hep PGC-1a down: suppression of PGC-1a mRNA in primary hepatocytes, dose response, PGC-1a acetylation activator project, cell-based, primary mouse hepatocytes, RT-qPCR, cherry-pick; AID 743467, 2014; shares compounds with PGC1a acetyl up; 240 tested, under 10 active; max activity (PGC-1a expression decrease), %; PGC-1a mRNA qPCR, forskolin; top dose 26 µM;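 active means compound lowering PGC-1a expression with fitted half-maximal concentration at most twice its top tested dose; inconclusive means flat curve with moderate opposite-direction effect, or poor fit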;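 further: 0% = neutral control wells median and 100% = positive control wells median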
# * hit, by the source's call; ? = inconclusive; / = no result shown; [ ] = remark or other dose. The list is a sample of the results.
SMILES,PGC1a acetyl up,Hep G6PC suppr,PCK1 hep suppr,Hep PGC-1a down
O=C(NCc1ccccc1)N1CCC(n2cnc3cc(F)ccc32)CC1,138*,/,1.3,43
O=C(CN1CCC(n2cnc3cccnc32)CC1)NCc1cccs1,/,17,30,38
O=C(c1cccs1)N1CCN(c2nnc(-c3ccccc3)c3ccccc23)CC1,69*,19,-6.8[8 µM],34
Cc1ccc2[nH]c(=O)c(CN(Cc3ccc4c(c3)OCO4)Cc3nnnn3C3CCCC3)cc2c1,58*,27,85,65
CC(C)C(NC(=O)c1ccc(C(C)(C)C)cc1)C(=O)O (configuration not stated),-53,/,/,/
CCOCCn1c(CN(Cc2ccccc2)Cc2ccccc2)nc2c1c(=O)[nH]c(=O)n2C,?,-12,0.24,38
C[C@H]1CN([C@@H](C)CO)C(=O)c2cccc(NC(=O)c3cnccn3)c2O[C@H]1CN(C)Cc1ccc(C(=O)Nc2ccccc2N)cc1,203*,-39,-7.5,93
CCn1c(SCC(N)=O)nnc1C(C)C,-44,/,/,/
COc1ccc(CCN2C(=O)N(c3ccc(OC)cc3)C(=O)C2CC(=O)Nc2ccccc2)cc1 (configuration not stated),-48,/,/,/
COCCn1c(C)c(C)c2c(NCCc3ccccc3)ncnc21,-51,/,/,/
CO[C@H]1CN(C)C(=O)c2cc(NC(C)=O)ccc2OC[C@@H](C)N(CC2CCCCC2)C[C@@H]1C,-41,/,/,/
COc1ccccc1/C=C/c1nc2ccc(OC(C)=O)cc2c(=O)o1,-40,/,/,/
Cc1ccc(C(=O)N2CCN(c3ncccn3)CC2)cc1,-80,/,/,/
Cc1cc(C)c2c(=O)[nH]n(C3CCCCCC3)c2n1,-88,/,/,/
CCc1c(C)nc(SCC(=O)Nc2ccc3c(c2)OCCO3)[nH]c1=O,-46,/,/,/
O=C(Cn1c(CN2CCCCC2)nc2ccccc2c1=O)Nc1ccccc1,-50,19[8 µM],63,95
N#C/C(=C(/O)c1cc2ccccc2o1)c1nc2ccccc2s1,-44,/,/,/
COc1ccc(N(C(=O)c2snc(C(N)=O)c2N)C(C(=O)NC2CCCCC2)c2ccc(C)o2)cc1 (configuration not stated),62*,-14,-45,37
COc1ccc(C(=C(CC(=O)O)C(=O)OC(C)(C)C)c2cc(OC)c(OC)c(OC)c2)cc1OC,-47,/,/,/
Cc1ccc(NC(=O)c2sccc2SCc2cccc(C(F)(F)F)c2)cc1,?,-22,76,141
O=C(Nc1ccc(F)cc1)N1CCN(c2nc3ccccc3s2)CC1,?,-42,?,42
CCC(=O)N(C)C[C@@H]1Oc2ncc(-c3ccc(C(=O)N(C)C)cc3)cc2C(=O)N([C@H](C)CO)C[C@@H]1C,-59,/,/,/
CC(=O)c1ccc(N2CCN(C(=O)C(=O)c3c(C)[nH]c4ccccc34)CC2)cc1,66*,-37,-14,-14
C[C@@H]1CN([C@@H](C)CO)C(=O)CCCn2cc(nn2)CO[C@H]1CN(C)Cc1ccc2c(c1)OCO2,-59,/,/,/
C[C@H](CO)N1C[C@H](C)[C@H](CN(C)Cc2ccc(C(=O)Nc3ccccc3N)cc2)Oc2c(NC(=O)c3ccncc3)cccc2C1=O,-52,/,/,/
SMILES,PGC1a acetyl up,Hep G6PC suppr,PCK1 hep suppr,Hep PGC-1a down
CN1CCN(/N=C/c2ccc(N(c3ccccc3)c3ccccc3)cc2)CC1,-56,/,/,/
C#CCN1C(=O)C(O)(CC(=O)c2ccc(OC)c(OC)c2)c2ccccc21 (configuration not stated),-43,/,/,/
Cc1cc(S(=O)(=O)NC(C)C)ccc1OCC(=O)Nc1ccc2c(c1)OCCO2,-110,/,/,/
O=C1C2C3C=CC(C4CC34)C2C(=O)N1/N=C/c1c[nH]c2ccccc12 (configuration not stated),-106,/,/,/
CC1=C(C(=O)OC(C)(C)C)C(c2ccc3ccccc3c2)NC(=O)N1C (configuration not stated),-66,/,/,/
COc1ccc(C(=O)N/C(=C/c2cccs2)C(=O)NC(C)(C)C)cc1OC,-67,/,/,/
O=C(O)CSc1nnc(COc2cccc3ccccc23)o1,-42,/,/,/
O=C(c1ccc(F)cc1)C(CN1CCOCC1)c1ccccc1 (configuration not stated),-60,/,/,/
COc1ccc(CN(Cc2cccn2C)S(=O)(=O)c2ccccc2)cc1,-74,/,/,/
O=C(Cc1ccccc1)Nc1nc(-c2ccc(F)c(F)c2)cs1,62*,70,59,83
O=C(Nc1ccccc1)Nc1cc(Cl)cc(Cl)c1,-39,/,/,/
S=c1sc2c(Cl)ncnc2n1-c1ccccc1,-64,/,/,/
Oc1ccc(-c2nc(-c3ccc(O)c(O)c3)cs2)cc1,-46,/,/,/
C=CCn1c(C)cc(C(=O)Cn2ncc(Cl)c(Cl)c2=O)c1C,-41,/,/,/
CN1/C(=C/C(=O)c2nc(S(C)(=O)=O)ncc2Cl)C(C)(C)c2ccccc21,-83,/,/,/
O=C(Nc1ccccc1)C1=C[C@@H](c2ccc(C(F)(F)F)cc2)C[C@@H](OCc2ccc(CO)cc2)O1,63*,16,35,27
CN1CCN(c2ccc(CNC(=O)c3ccc(-c4ccnn4C)c4ccoc34)cc2)CC1,?,/,?,229
CCCCOc1ccc(/C=C/C(=O)OCC(=O)c2c(N)n(C)c(=O)n(C)c2=O)cc1OCC,-47,/,/,/
O=C(c1cccc([N+](=O)[O-])c1)N1CCc2ccccc21,-44,/,/,/
O=C(C[C@H]1CC[C@H]2[C@@H](COC[C@@H](O)CN2C(=O)c2cc(Cl)cc(Cl)c2)O1)N1CCc2ccccc2C1,?,26,59,91
O=C(CN1CCC(n2nnc3ccccc32)CC1)NCc1cccs1,192*,-15,-22,33
CN(C)C(=O)C[C@H]1C[C@@H]2c3cc(NC(=O)C4CCOCC4)ccc3O[C@@H]2[C@H](CO)O1,-41,/,/,/
Cc1c(NC(=O)c2ccccc2NS(=O)(=O)c2ccc(Br)cc2)c(=O)n(-c2ccccc2)n1C,-42,/,/,/
COc1ccc(C(=O)Sc2nncc3ccccc23)cc1,-42,/,/,/
COCC(=O)N1C[C@@H](C)[C@@H](OC)CN(C)C(=O)c2ccc(NC(=O)c3cnccn3)cc2OC[C@@H]1C,-61,/,/,/
SMILES,PGC1a acetyl up,Hep G6PC suppr,PCK1 hep suppr,Hep PGC-1a down
COc1cc(NC(=O)c2cccs2)c(OC)cc1NC(=O)CCC(=O)Nc1ccc2ncccc2c1,366*,189,?,?
Cc1cc(/C=C\c2ccc3cc(N(C)C)ccc3[n+]2C)c(C)n1-c1ccccc1,-68,/,/,/
COc1ccccc1C1c2c(C)nn(-c3ccccc3)c2NC(=O)C1NC(=O)c1ccccc1 (configuration not stated),-48,/,/,/
O=c1[nH]c2nc(Cl)nc(Cl)c2[nH]1,-74,/,/,/
Cc1nnc(NCc2ccccc2)c2ccccc12,?,/,11,84
C[C@@H]1CN([C@@H](C)CO)C(=O)CCCn2nncc2CO[C@H]1CN(C)CC1CCCCC1,-52,/,/,/
Cc1ccc(-c2cc(C(=O)N3CCOCC3)c3ccccc3n2)o1,-45,/,/,/
